Test results published in PubChem BioAssay.
A number with no mark means an inactive call. Some of the results follow. Active and inactive are the calls of the source. Rule as the data show it, unless noted: active = inhibition above about 36%; inactive = the rest.

How the values were obtained:
[1] = test system: transactivating tegument protein VP16 (Human herpesvirus 1); assay: compounds suppressing VP16-driven luciferase signal – cell-based, luminescence, single concentration, counter-screen for SRC2 inhibitor project (AID 652007); conditions: cell-based VP16 transactivation luciferase reporter, at 8.9 µM, hits give high values
[2] = molecular target: Nuclear receptor coactivator 2 (Homo sapiens) (UniProt Q15596); assay: inhibition of GAL4-SRC2 driven luciferase expression – cell-based, luminescence, HEK293, triplicate, confirmation (AID 652008;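 active = mean inhibition above 46.5%, the solvent-only control mean plus 3 SD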;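 also: 0% = DMSO-treated cells and 100% = Gossypol at 36 µM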); conditions: HEK293 GAL4-SRC2 luciferase reporter, at 8.9 µM, hits give high values
[3] = VP16-driven transactivation reporter suppression – cell-based, luminescence, HEK293, counter-screen for COUP-TFII antagonist project (AID 687007; in the data active = inhibition above about 13%); conditions: HEK293 Gal4-VP16 luciferase reporter, at 8.5 µM, hits give high values
[4] = molecular target: COUP transcription factor 2 (Homo sapiens) (UniProt P24468); assay: retest of COUP-TFII reporter suppressors – cell-based, luciferase reporter, HEK293, triplicate, confirmation (AID 687008;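 active = mean inhibition over three repeats above a set limit taken from the earlier primary screen, cut at about 38% in these data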;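 also: 100% = cells given the luciferase reporter alone without the COUP-TF2 vector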); conditions: HEK293 NGFI-A luciferase reporter, luminescence; at 8.5 µM; hits give high values
[5] = BSA probe fluorescence interference – biochemical, TAMRA-labeled BSA, counter-screen for TCR-CD3 interaction inhibitor project (AID 652035; in the data active = inhibition above about 23%;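 also: 0% = buffer low control and 100% = reference high control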); conditions: TAMRA-labeled BSA probe fluorescence counterscreen; at 9.4 µM; hits give high values
[6] = test system: T-cell receptor (TCR)-CD3 interaction, human; assay: blockers of TCR binding to CD3 – biochemical, fluorescence, TAMRA-labeled TCR probe, confirmation (AID 652036; in the data active = inhibition above about 19%); conditions: TAMRA-labeled TCR probe fluorescence binding assay; at 9.4 µM; hits give high values
[7] = molecular target: Galanin receptor type 2 (Homo sapiens) (UniProt O43603); assay: blockers of human galanin receptor 2 – cell-based, confirmation (AID 866; in the data active = inhibition above about 27%;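 also: cells stimulated with galanin at about its EC80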); conditions: GALR2-expressing cells, antagonist mode, at 4 µM, hits give high values
[8] = nonspecific BLA reporter inhibition – CHO NFAT-bla cells, FRET readout, counter-screen for GALR2 antagonist project, confirmation (AID 867;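 active = inhibition above the mean inhibition across tested compounds plus 3 SD, cut at about 27% in these data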;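 also: 0% = 500 nM thapsigargin stimulated wells and 100% = unstimulated BSA only wells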); conditions: beta-lactamase FRET, thapsigargin-stimulated, at 4.2 µM, hits give high values
[9] = molecular target: (Lyso)-N-acylphosphatidylethanolamine lipase (Mus musculus) (UniProt Q8VD66); assay: mouse ABHD4 hydrolase blockers, triplicate – biochemical, fluorescence polarization, confirmation (AID 720658;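 active = mean inhibition across replicates above the hit cutoff set in the primary screen, cut at about 30% in these data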;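 also: 0% = wild-type ABHD4 with DMSO and 100% = catalytically dead S159A mutant with DMSO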); conditions: purified mABHD4, FP-Rh probe fluorescence polarization; at 8.92 µM; hits give high values
Method in brief: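 Material: Wild-type mouse ABHD4 | Compound: Single nominal compound dose 8.92 µM, 0.89% DMSO final | Measured by: Fluorescence polarization, excitation 525 nm, emission 598 nm | Incubation: 45 min compound pretreatment plus 60 min FP-Rh labeling, 25 °C | Measure: Percent inhibition scaled between wild-type DMSO and S159A mutant wells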

Sequence of COUP transcription factor 2 (Homo sapiens) (P24468 whole entry, looked up): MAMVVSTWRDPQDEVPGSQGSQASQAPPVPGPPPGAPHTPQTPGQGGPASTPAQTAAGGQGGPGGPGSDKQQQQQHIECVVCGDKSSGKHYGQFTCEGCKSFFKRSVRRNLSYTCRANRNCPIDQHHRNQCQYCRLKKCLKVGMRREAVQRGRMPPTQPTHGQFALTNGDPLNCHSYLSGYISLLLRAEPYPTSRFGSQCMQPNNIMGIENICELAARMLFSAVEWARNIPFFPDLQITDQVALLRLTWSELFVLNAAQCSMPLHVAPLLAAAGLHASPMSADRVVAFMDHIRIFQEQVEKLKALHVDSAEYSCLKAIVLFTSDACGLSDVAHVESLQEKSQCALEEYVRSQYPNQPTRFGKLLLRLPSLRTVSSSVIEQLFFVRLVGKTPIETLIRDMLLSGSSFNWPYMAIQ
Sequence of Nuclear receptor coactivator 2 (Homo sapiens) (Q15596 whole entry, looked up, the tested form may be a part): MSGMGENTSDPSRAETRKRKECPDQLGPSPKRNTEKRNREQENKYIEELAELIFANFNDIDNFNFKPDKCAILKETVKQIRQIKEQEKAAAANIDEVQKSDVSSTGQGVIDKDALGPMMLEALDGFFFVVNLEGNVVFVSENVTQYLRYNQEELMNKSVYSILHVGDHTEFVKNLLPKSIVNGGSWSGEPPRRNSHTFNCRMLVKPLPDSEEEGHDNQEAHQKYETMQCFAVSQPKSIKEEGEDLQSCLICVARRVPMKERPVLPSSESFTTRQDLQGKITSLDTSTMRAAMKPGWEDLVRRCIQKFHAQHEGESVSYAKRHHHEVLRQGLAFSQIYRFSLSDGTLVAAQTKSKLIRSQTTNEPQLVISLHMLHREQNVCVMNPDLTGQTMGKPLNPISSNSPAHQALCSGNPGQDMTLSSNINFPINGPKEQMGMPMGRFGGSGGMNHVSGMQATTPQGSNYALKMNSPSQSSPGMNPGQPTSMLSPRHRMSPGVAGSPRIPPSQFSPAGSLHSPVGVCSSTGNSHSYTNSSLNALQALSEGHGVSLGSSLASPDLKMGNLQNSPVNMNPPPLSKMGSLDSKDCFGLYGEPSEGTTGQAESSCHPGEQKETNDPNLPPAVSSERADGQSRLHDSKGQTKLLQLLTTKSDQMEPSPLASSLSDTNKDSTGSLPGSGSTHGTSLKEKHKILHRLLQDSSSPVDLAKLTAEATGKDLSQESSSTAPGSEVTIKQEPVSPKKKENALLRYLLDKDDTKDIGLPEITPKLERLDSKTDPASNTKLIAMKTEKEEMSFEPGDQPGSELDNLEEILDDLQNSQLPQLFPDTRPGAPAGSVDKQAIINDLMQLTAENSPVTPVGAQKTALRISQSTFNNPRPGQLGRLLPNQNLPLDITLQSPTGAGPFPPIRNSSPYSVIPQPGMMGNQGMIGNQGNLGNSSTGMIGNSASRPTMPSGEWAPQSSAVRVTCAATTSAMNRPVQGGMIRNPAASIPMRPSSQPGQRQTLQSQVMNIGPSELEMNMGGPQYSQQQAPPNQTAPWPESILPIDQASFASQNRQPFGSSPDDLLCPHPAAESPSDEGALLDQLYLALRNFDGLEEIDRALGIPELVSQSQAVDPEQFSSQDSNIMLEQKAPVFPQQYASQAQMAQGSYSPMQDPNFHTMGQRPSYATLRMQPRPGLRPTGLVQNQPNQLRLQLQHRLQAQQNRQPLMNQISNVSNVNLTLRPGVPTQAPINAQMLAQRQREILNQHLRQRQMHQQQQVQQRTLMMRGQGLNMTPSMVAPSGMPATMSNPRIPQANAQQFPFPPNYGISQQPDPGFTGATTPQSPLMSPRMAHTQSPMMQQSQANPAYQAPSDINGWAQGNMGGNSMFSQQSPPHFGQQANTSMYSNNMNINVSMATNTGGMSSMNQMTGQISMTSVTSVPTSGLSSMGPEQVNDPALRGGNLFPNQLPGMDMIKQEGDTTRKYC
Sequence of Galanin receptor type 2 (Homo sapiens) (O43603 whole entry, looked up): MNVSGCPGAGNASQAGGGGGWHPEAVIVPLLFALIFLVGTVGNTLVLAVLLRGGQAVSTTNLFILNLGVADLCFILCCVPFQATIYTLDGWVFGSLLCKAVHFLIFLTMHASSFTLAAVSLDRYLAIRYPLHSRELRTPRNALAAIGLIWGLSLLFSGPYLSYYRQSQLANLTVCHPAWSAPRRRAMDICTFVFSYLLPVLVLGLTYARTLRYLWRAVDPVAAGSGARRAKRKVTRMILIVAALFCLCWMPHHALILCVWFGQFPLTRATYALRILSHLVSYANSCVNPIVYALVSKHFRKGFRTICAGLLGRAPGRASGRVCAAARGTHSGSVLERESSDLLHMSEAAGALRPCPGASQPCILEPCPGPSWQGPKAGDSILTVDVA
Sequence of (Lyso)-N-acylphosphatidylethanolamine lipase (Mus musculus) (Q8VD66 whole entry, looked up): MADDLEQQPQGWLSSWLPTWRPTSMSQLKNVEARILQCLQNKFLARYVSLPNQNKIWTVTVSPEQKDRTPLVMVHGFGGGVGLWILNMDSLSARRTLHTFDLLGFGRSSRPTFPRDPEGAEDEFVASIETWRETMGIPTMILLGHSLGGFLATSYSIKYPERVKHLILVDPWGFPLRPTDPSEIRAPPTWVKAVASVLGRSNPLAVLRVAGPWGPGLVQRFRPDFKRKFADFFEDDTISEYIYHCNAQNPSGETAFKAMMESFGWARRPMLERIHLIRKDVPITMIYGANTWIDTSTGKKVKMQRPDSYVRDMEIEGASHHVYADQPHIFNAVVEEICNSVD

O=C1NC(c2ccccc2)Cc2ccncc21 (stereo not drawn)
inhibition [1]: -6.21% | inhibition [2]: -28.4%

CCOC(=O)C1(CC2CC2)CCN(Cc2cnc(-c3ccccc3C)nc2)CC1
inhibition [1]: 3.57% | inhibition [2]: 3.04%

CC(=O)c1cc2c(cc1NC(=O)c1ccc(-n3nc(C)cc3C)cc1)OCO2
inhibition [1]: -6.86% | inhibition [2]: -7.82%

CCOc1ccc(CN2CCNC(=O)C2CC(=O)NCCc2cnccn2)cc1 (stereo not drawn)
inhibition [1]: 10.4% | inhibition [2]: -23.9%

O=C(CCl)N(c1ccccc1)c1ccccc1
inhibition [1]: 9.78% | inhibition [2]: 44.2%

O=c1[nH][nH]c(-c2ccccc2O)c1C(C[N+](=O)[O-])c1ccc(Br)cc1 (stereo not drawn)
inhibition [1]: 24.3% | inhibition [2]: -0.61%

Cc1ccc(S(=O)(=O)NNC(=O)c2sc(=S)n(C)c2C)cc1
inhibition [1]: -4.43% | inhibition [2]: -17.1%

Cc1ccc(S(=O)(=O)CCSC(=N)N)cc1
inhibition [1]: 2.05% | inhibition [2]: 6.17%

Cc1ccc(-c2nc(CSCC(=O)NC3CCN(Cc4ccccc4)CC3)c(C)o2)cc1
inhibition [1]: 11% | inhibition [2]: 33.9% | inhibition [3]: 0.41% | inhibition [4]: 22.5%

O=C(NCCc1ccccc1)C(c1cccs1)N(C(=O)CCl)c1ccc(Cl)cc1 (stereo not drawn)
inhibition [1]: 22.9% | inhibition [2]: 52.8% (active)

Nc1n[nH]c2c1C1(CCCC1)Cc1ccccc1-2
inhibition [1]: 1.41% | inhibition [2]: 10%

Cc1ccc(CS(=O)(=O)c2ncc(Cl)c(C(=O)Nc3nnc(C(C)C)s3)n2)cc1
inhibition [1]: 27.3% | inhibition [2]: 51.9% (active)

CN(Cc1ccc(Cl)s1)C(=O)CCl
inhibition [1]: 14.2% | inhibition [2]: 22%

N#Cc1c(NC(=O)CSc2ncn[nH]2)sc2c1CCCC2
inhibition [1]: 84% (active) | inhibition [2]: 88.2% (active)

CCc1ccc(CCNC(=O)OCCCN2CCC3(CCC(c4ccccc4)CC3)C2=O)cc1 (stereo not drawn)
inhibition [1]: 5.9% | inhibition [2]: 33.8%

Cc1cc(Cl)n2c(nc3ccccc32)c1C#N
inhibition [1]: 4.56% | inhibition [2]: 28.4%

Cc1ccc(-c2nnc(SCCC(=O)N3CCOCC3)o2)cc1
inhibition [1]: -40.9% | inhibition [2]: -16.8%

C/C(CC(=O)NC1C2CC3CC(C2)CC1C3)=N\NC(=O)Cc1cccs1 (stereo not drawn)
inhibition [1]: -16.1% | inhibition [2]: -8.93%

Cc1ccc(NC(=O)Cn2cccc2C2=NC(c3ccccc3)CO2)cc1C (stereo not drawn)
inhibition [1]: -8.04% | inhibition [2]: -4.44%

O=C(N/N=C/c1ccc([N+](=O)[O-])s1)c1ccccc1
inhibition [1]: 34.9% | inhibition [2]: 24.6%

O=C(O)c1cccc(CSc2nnc(-c3ccc(Cl)cc3)o2)c1
inhibition [1]: 41.3% (active) | inhibition [2]: 43.1%

Cc1ccc([C@@H]2C[C@H]3[C@@H](CN2S(=O)(=O)c2ccc(C)cc2)C(=O)C[C@@H](c2ccccc2F)N3S(=O)(=O)c2ccc(C)cc2)cc1
inhibition [1]: -8.37% | inhibition [2]: -5.47%

Cc1ccc(Cl)cc1N1CCN(C(=O)CCS(=O)(=O)c2ccc3c(c2)NC(=O)CO3)CC1
inhibition [1]: 13.9% | inhibition [2]: 30.1%

CC(C)C(=O)Nc1ccc(C(=O)NCc2cccnc2)cc1
inhibition [1]: -2.6% | inhibition [2]: 33.3%

C=CC(=O)NN(C)c1ncc(C(F)(F)F)cc1Cl
inhibition [1]: 15.4% | inhibition [2]: 7.42%

CCCSc1ccc2nc(-c3ccccc3)cn2c1
inhibition [1]: -24.4% | inhibition [2]: 58% (active)

O=S1(=O)c2c(cccc2N2CCCC2)O[C@H](COCc2ccccc2)CN1C1CC1
inhibition [5]: -4.17% | inhibition [6]: 1.77%

COc1ccc(CC(=O)N/N=C/c2cc([N+](=O)[O-])cc(Br)c2O)cc1
inhibition [5]: -11.9% | inhibition [6]: 40% (active)

Oc1ccc(N=Cc2c(O)ccc3ccccc23)cc1
inhibition [5]: -3.16% | inhibition [6]: 4.09%

COc1ccc(C(=O)NC(=S)NNC(=O)CCc2ccccc2)cc1
inhibition [5]: 4.22% | inhibition [6]: 13%

CN1CCN(/N=C/c2ccc(C#N)cc2)CC1
inhibition [5]: 1.63% | inhibition [6]: 2.78%

COc1ccc(/C=C2/SC(=O)N(CCCCCC(=O)Nc3ccccc3C(=O)O)C2=S)cc1
inhibition [1]: 53.8% (active) | inhibition [2]: 63.9% (active) | inhibition [3]: 29.6% (active) | inhibition [4]: 17.7%

COc1ccc(NS(=O)(=O)c2cc(NC(=O)/C=C/c3cc(OC)c(OC)c(OC)c3)ccc2N2CCCCC2)cc1
inhibition [5]: 11% | inhibition [6]: 29.4% (active)

COc1ccccc1C(=O)NNC(=O)c1ccc(NC(=O)c2ccccc2)cc1
inhibition [5]: -8.35% | inhibition [6]: 35.5% (active)

COc1ccc(-c2c(-c3cc(OC)cc(OC)c3)n(C)c3ccc(-c4ccn[nH]4)cc23)cc1
inhibition [5]: 1.44% | inhibition [6]: -1.35%

CN1OC[C@@H]2CN(S(=O)(=O)c3cccc(C(F)(F)F)c3)[C@H](c3ccc(-c4cc5ccccc5o4)cc3)C[C@@H]21
inhibition [1]: 3.18% | inhibition [2]: 46.3% | inhibition [3]: -5.07% | inhibition [4]: 0.77%

CCOCC(=O)NCc1ccc2c(c1)cc(C)n2C
inhibition [5]: 6.46% | inhibition [6]: 6.18%

Cc1ccc2nc(-c3ccc(Br)cc3)cn2c1
inhibition [1]: 9.32% | inhibition [2]: 78.4% (active) | inhibition [3]: -12.3% | inhibition [4]: 19.1%

CNC(=S)NNC(=O)c1cccn(Cc2ccccc2)c1=O
inhibition [5]: 4.48% | inhibition [6]: 46.7% (active)

O=C1NC[C@@H](Cc2ccc(O)cc2)N(CCc2cccc(F)c2)C1=O
inhibition [1]: -20.2% | inhibition [2]: -26.9% | inhibition [3]: 4.3% | inhibition [4]: 5.14%

CN(C)CCNC(=O)C(C(=O)c1ccccc1)n1ccccc1=O (stereo not drawn)
inhibition [5]: -0.25% | inhibition [6]: 2.79%

O=S(=O)(O)c1cc2onnc2c2ccccc12
inhibition [5]: 11% | inhibition [6]: 4.6%

Cc1ncc(CO)c(/C=N/NC(=O)c2cccc(S(=O)(=O)N3CCCC3)c2)c1O
inhibition [5]: -12.6% | inhibition [6]: 15.4%

COc1ccc(Br)cc1C(=O)NC(=S)Nc1cc(-c2nc3ccccc3[nH]2)ccc1C
inhibition [5]: 17.9% | inhibition [6]: 34.4% (active)

COCCCNC(=S)NNC(=O)C(O)(c1ccccc1)c1ccccc1
inhibition [5]: -0.41% | inhibition [6]: 16.3%

Cc1cc2nc3c(=O)[nH]c(=O)nc-3n(C[C@H](O)[C@H](O)[C@H](O)CO)c2cc1C
inhibition [5]: 50.4% (active) | inhibition [6]: 33.3% (active)

Cc1ccc(O)c(/C=N/NC(=O)COc2ccc3c(C)cc(=O)oc3c2)c1
inhibition [5]: -10.9% | inhibition [6]: 46.1% (active)

C[C@H]1CCC/C=C/C(=O)c2c(O)cc(O)cc2CC(=O)O1
inhibition [1]: 41.5% (active) | inhibition [2]: 55.5% (active) | inhibition [3]: 49.3% (active) | inhibition [4]: -1.02%

O=C1C(Cc2ccc(O)cc2)NC(=S)N1Cc1ccccc1 (stereo not drawn)
inhibition [5]: -2.95% | inhibition [6]: -0.37%

Cc1ccc(-c2nn(-c3ccccc3)cc2/C=C/C(=O)Nc2cccc(S(N)(=O)=O)c2)cc1
inhibition [5]: 26.6% (active) | inhibition [6]: 48.1% (active)

CCOc1ccc(-n2c(O)c(/C=N/Nc3nnc(C)c(=O)[nH]3)c3ccccc3c2=O)cc1
inhibition [5]: -21.4% | inhibition [6]: 26% (active)

O=C(c1c(F)cccc1F)N1CCN(S(=O)(=O)c2ccc3c(c2)OCCO3)CC1
inhibition [1]: -6.59% | inhibition [2]: 23.6% | inhibition [3]: -10.6% | inhibition [4]: 23.4%

O=c1c2ccccc2c(-c2ccccc2)nn1-c1ccccn1
inhibition [5]: -1.19% | inhibition [6]: -0.97%

COc1ccc(C(=O)NNc2cc(C)nc(NNC(=O)c3ccc(OC)cc3)n2)cc1
inhibition [5]: -5.67% | inhibition [6]: 5.09%

O=C(N/N=C/c1cc([N+](=O)[O-])ccc1O)/C(=C\c1cccs1)NC(=O)c1ccccc1
inhibition [5]: -11.3% | inhibition [6]: 35% (active)

COc1cc(C(=O)NCC2(c3ccccc3)CCCC2)ccc1OC(C)C
inhibition [5]: 1.07% | inhibition [6]: 2.19%

CN(C)S(=O)(=O)c1cccc(NC(=O)COC(=O)C2(c3ccccc3F)CCCC2)c1
inhibition [7]: 17.7% | inhibition [8]: 15.1% | inhibition [1]: -4.31% | inhibition [2]: 0.58%

COc1ccc(OC)c(NC(=O)c2cc(-c3cc(F)ccc3OCC3CCCO3)n[nH]2)c1 (stereo not drawn)
inhibition [1]: 1.64% | inhibition [2]: -1.6% | inhibition [3]: 3.7% | inhibition [4]: -6.7%

COc1ccc(/C(=N\O)c2nccc3cc(OC)c(OC)cc23)cc1OC
inhibition [5]: -7.63% | inhibition [6]: 15.5%

CC[C@@H](C)[C@H](NC(=O)CCc1c(C)c2cc3c4c(oc3c(C)c2oc1=O)CCCC4)C(=O)O
inhibition [1]: 40.8% (active) | inhibition [2]: 59.5% (active) | inhibition [3]: 22.3% (active) | inhibition [4]: 24.8%

CCN(C(=O)Nc1cccc2ccccc12)c1ccccc1
inhibition [5]: 2.01% | inhibition [6]: 3.23%

CCC(=O)NC(=S)Nc1ccc(NC(=O)c2ccco2)c(Cl)c1
inhibition [5]: 3.69% | inhibition [6]: 13.4%

O=C(Nc1cccc(-c2nc3ccccc3[nH]2)c1)c1ccc(C(=O)Nc2cccc(-c3nc4ccccc4[nH]3)c2)cc1
inhibition [5]: 9.76% | inhibition [6]: 10.8%

COc1ccccc1C(=O)NNC(=O)CCN1C(=O)/C(=C\c2ccccc2)SC1=S
inhibition [5]: -8.51% | inhibition [6]: 9.19%

Cc1cc(C(=O)CCC(=O)NNC(=O)c2ccccc2O)c(C)s1
inhibition [5]: -14.4% | inhibition [6]: 11.4%

O=C(N/N=C/c1ccco1)c1ccc(C(=O)N/N=C/c2ccco2)o1
inhibition [5]: -19.7% | inhibition [6]: 28.2% (active)

CCOC(=O)Cn1c2c(n(-c3ccc(F)cc3)c1=O)C=C(c1ccccc1)[C@@H](C)C(C(=O)N(C)C1CCCCC1)=C2
inhibition [9]: 29.3%
